Data from ChEMBL document CHEMBL1909554, “Total synthesis and bioactivity of the marine alkaloid pityriacitrin and some of its derivatives” (Eur J Med Chem, 2011).
The source made the active and inactive calls. The rule behind the calls is not given here.

Assays:
[1] = Cytotoxicity against human MDA231 cells […] by MTT assay; assay type: functional, cell-based; conditions: MDA-MB-231
How it was run: (§1)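 MTT metabolic assay. Cells were exposed to compound continuously starting 18 h after setup, and survival was read at 96 h. IC50 is the concentration giving 50% growth inhibition relative to untreated cells. Values are means of three independent determinations.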

PC-3 = assay: Cytotoxicity against human PC3 cells after 18 hrs by MTT assay; assay type: functional, cell-based; conditions: PC-3, 96 h, in the assay text read “after 96 hrs” for “after 18 hrs”; how it was run: as §1
MCF7 = assay: Cytotoxicity against human MCF7 cells […] by MTT assay; assay type: functional, cell-based; how it was run: as §1
MDA-MB-231 [2] = assay: Induction of apoptosis in human MDA231 cells at 10 nM by annexin-V/7-AAD staining-based fluorescence assay; assay type: functional
How it was run: (§2)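 MDA-231 breast carcinoma cells were exposed to test compounds at 10, 20 or 50 µM, or to paclitaxel as reference at 10 or 50 nM. Results are expressed as percent apoptotic cells.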

MDA-MB-231 [3] = assay: Induction of apoptosis in human MDA231 cells at 50 nM by annexin-V/7-AAD staining-based fluorescence assay; assay type: functional; how it was run: as §2
MDA-MB-231 [4] = assay: Induction of apoptosis in human MDA231 cells at 20 uM by annexin-V/7-AAD staining-based fluorescence assay; assay type: functional; how it was run: as §2
[5] = target: Proto-oncogene tyrosine-protein kinase Src (Homo sapiens) (UniProt P12931); assay: Inhibition of human recombinant Src at 10 uM after 4 hrs by Kinase-Glo luminescent assay
Sequence of Proto-oncogene tyrosine-protein kinase Src (Homo sapiens) (P12931 2-536 limits assumed): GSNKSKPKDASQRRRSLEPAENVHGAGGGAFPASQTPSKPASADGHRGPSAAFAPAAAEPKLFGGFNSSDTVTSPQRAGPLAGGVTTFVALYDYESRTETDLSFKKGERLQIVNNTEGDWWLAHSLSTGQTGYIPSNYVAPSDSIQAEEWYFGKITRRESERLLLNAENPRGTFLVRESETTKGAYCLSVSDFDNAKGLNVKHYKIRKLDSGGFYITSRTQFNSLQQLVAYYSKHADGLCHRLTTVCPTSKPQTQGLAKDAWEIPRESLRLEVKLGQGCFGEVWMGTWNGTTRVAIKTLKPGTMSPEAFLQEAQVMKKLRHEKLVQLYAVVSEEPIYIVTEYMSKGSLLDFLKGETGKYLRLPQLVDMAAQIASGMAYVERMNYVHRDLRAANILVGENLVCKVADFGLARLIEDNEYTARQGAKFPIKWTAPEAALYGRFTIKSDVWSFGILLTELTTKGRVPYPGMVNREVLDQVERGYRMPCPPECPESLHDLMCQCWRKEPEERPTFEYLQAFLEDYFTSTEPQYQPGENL
How it was run: (§3)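 Full-length human recombinant kinases were incubated in kinase buffer containing ATP and poly(Glu:Tyr) substrate, with or without compound at 10 µM final, for 4 h at room temperature. Remaining ATP was quantified by Kinase-Glo luminescence.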

[6] = target: Focal adhesion kinase 1 (Homo sapiens) (UniProt Q05397); assay: Inhibition of human recombinant FAK at 10 uM after 4 hrs by Kinase-Glo luminescent assay; how it was run: as §3
Sequence of Focal adhesion kinase 1 (Homo sapiens) (Q05397 2-1052 limits assumed): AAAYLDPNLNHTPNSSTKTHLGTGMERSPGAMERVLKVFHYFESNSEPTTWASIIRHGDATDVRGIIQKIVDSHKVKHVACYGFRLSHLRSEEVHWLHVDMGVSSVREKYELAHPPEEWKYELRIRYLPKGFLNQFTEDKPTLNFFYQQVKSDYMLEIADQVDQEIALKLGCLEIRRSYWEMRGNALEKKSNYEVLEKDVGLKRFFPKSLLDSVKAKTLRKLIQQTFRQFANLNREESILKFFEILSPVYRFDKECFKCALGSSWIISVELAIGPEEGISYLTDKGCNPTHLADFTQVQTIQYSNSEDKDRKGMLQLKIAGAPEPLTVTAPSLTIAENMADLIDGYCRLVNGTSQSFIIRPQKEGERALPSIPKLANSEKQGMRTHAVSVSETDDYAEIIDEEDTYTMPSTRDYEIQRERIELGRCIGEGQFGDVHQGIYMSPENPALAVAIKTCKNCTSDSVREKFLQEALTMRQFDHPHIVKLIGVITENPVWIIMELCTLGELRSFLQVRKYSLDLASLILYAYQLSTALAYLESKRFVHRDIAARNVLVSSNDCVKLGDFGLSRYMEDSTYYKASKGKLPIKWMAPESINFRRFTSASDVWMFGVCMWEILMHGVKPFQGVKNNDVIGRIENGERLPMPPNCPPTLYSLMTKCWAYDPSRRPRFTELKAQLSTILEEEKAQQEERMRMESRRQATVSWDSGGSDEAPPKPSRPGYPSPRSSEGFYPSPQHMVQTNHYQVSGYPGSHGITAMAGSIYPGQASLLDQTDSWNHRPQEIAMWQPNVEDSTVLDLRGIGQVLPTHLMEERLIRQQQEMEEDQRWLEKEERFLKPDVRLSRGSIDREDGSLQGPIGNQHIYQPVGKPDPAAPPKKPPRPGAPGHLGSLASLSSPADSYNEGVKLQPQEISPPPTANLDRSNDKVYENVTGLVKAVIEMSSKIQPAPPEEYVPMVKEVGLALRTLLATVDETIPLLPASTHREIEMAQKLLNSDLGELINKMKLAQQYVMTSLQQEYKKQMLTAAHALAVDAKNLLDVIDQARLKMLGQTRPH

[7] = target: Dual specificity mitogen-activated protein kinase kinase 1 (Homo sapiens) (UniProt Q02750); assay: Inhibition of human recombinant MEK1 at 10 uM after 4 hrs by Kinase-Glo luminescent assay; how it was run: as §3
Sequence of Dual specificity mitogen-activated protein kinase kinase 1 (Homo sapiens) (Q02750 whole entry): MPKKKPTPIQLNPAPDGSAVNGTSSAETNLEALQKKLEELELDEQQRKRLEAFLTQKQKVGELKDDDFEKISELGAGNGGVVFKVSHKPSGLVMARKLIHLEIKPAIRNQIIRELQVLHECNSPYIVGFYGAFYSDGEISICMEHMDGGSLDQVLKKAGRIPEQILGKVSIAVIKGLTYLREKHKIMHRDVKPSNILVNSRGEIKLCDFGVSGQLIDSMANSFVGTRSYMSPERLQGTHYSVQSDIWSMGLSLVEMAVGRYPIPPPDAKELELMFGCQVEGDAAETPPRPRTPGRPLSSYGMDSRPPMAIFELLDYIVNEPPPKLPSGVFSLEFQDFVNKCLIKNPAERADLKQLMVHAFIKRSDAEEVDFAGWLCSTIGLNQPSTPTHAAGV

MDA-MB-231 [8] = assay: Induction of necrosis in human MDA231 cells at 50 uM by annexin-V/7-AAD staining-based fluorescence assay; assay type: functional, cell-based
MDA-MB-231 [9] = assay: Induction of apoptosis in human MDA231 cells at 50 uM by annexin-V/7-AAD staining-based fluorescence assay; assay type: functional; how it was run: as §2
MDA-MB-231 [10] = assay: Induction of apoptosis in human MDA231 cells by annexin-V/7-AAD staining-based fluorescence assay; assay type: functional, cell-based
[11] = target: Aurora kinase B (Homo sapiens) (UniProt Q96GD4); assay: Inhibition of human recombinant Aurora B at 10 uM after 4 hrs by Kinase-Glo luminescent assay; how it was run: as §3
Sequence of Aurora kinase B (Homo sapiens) (Q96GD4 whole entry): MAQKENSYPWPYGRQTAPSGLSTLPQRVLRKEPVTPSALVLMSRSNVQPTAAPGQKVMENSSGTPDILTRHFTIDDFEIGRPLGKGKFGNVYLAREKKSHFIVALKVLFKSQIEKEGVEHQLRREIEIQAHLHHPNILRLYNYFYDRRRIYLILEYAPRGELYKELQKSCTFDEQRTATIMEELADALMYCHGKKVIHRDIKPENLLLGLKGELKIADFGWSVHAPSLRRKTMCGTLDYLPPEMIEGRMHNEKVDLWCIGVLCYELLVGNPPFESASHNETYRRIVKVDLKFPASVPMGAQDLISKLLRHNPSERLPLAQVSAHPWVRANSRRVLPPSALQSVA

[12] = target: Epidermal growth factor receptor (Homo sapiens) (UniProt P00533); assay: Inhibition of human recombinant EGFR at 10 uM after 4 hrs by Kinase-Glo luminescent assay; how it was run: as §3
Sequence of Epidermal growth factor receptor (Homo sapiens) (P00533 whole entry): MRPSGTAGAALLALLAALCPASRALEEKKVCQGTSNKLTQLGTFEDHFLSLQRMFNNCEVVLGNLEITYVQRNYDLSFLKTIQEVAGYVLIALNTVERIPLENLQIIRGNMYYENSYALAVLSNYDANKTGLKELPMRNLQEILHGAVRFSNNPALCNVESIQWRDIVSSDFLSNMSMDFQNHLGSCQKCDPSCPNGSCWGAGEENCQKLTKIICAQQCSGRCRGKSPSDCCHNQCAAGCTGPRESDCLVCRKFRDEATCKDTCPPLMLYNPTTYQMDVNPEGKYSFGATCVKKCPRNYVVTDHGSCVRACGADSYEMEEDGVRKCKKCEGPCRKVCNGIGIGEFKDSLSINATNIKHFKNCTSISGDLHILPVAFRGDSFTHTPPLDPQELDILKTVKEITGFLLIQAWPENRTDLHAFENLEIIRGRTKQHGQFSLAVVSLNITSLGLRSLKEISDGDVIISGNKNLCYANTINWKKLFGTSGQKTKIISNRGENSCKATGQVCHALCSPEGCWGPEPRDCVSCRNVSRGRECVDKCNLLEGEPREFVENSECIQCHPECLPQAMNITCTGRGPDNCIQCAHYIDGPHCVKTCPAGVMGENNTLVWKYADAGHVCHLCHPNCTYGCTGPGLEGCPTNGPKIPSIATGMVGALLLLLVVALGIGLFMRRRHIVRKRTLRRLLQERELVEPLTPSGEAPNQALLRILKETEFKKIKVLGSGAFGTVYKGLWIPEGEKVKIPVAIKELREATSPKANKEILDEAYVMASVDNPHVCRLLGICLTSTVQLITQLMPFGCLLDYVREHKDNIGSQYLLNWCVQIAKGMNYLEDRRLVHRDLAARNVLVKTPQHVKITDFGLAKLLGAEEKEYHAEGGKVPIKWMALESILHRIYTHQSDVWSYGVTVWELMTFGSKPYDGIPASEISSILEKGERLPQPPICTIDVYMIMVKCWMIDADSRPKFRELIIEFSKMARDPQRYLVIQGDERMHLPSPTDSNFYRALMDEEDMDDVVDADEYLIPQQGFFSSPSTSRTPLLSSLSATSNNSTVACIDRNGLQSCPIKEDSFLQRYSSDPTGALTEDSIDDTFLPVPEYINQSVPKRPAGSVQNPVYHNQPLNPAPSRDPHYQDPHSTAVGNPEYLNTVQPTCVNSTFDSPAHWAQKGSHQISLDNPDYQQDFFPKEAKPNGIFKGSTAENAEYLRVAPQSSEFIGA

**Q.** With `CN(C)CCNC(=O)c1cc2c([nH]c3ccc(O)cc32)c(C(=O)c2c[nH]c3ccccc23)n1` as the compound, how does the IC50 [1] read?
**A.** Its IC50 is 1.33 µM.

**Q.** For `COc1ccc2[nH]cc(C(=O)c3nc(C(=O)O)cc4c3[nH]c3ccccc34)c2c1`, which IC50 (PC-3) is on record?
**A.** The IC50 was 32.3 µM.

**Q.** What about the IC50 (MCF7) of the same compound?
**A.** Its IC50 is 3.4 µM.

**Q.** What about the IC50 [1] of the same compound?
**A.** Its IC50 is 12.1 µM.

**Q.** With `CNCCNC(=O)c1cc2c([nH]c3ccc(O)cc32)c(C(=O)c2c[nH]c3ccccc23)n1` as the compound, how does the IC50 [1] read?
**A.** Its IC50 is 4.36 µM.

**Q.** For `CNCCNC(=O)c1cc2c([nH]c3ccccc32)c(C(=O)c2c[nH]c3ccccc23)n1`, which IC50 [1] is on record?
**A.** The IC50 was 3.98 µM.

**Q.** What does the source list for `O=C(c1c[nH]c2ccc(Br)cc12)c1nccc2c1[nH]c1ccccc12`?
**A.** IC50 (PC-3): > 100 µM; IC50 (MCF7): 60.9 µM; IC50 [1]: > 100 µM

**Q.** With `CN(C)CCNC(=O)c1cc2c([nH]c3ccccc32)c(C(=O)c2c[nH]c3ccccc23)n1` as the compound, how does the IC50 [1] read?
**A.** The IC50 was 3.56 µM.

**Q.** With `CC(=O)O[C@H]1C(=O)[C@@]2(C)[C@H]([C@H](OC(=O)c3ccccc3)[C@]3(O)C[C@H](OC(=O)[C@H](O)[C@@H](NC(=O)c4ccccc4)c4ccccc4)C(C)=C1C3(C)C)[C@]1(OC(C)=O)CO[C@@H]1C[C@@H]2O` [PACLITAXEL] as the compound, how does the Activity (MDA-MB-231 [2]) read?
**A.** The Activity was 11.93%.

**Q.** What about the Activity (MDA-MB-231 [3]) of the same compound?
**A.** Its Activity is 17.23%.

**Q.** For `NCCCNC(=O)c1cc2c([nH]c3ccccc32)c(C(=O)c2c[nH]c3ccccc23)n1`, which IC50 [1] is on record?
**A.** Its IC50 is 2.48 µM.

**Q.** What does the source list for `O=C(c1c[nH]c2ccccc12)c1nccc2c1[nH]c1ccc(O)cc12`?
**A.** IC50 (PC-3): 16.4 µM; Activity (MDA-MB-231 [4]): 11.16%; IC50 (MCF7): 12.9 µM; inhibition [5]: 8%; inhibition [6]: 11%; inhibition [7]: 11%; Activity (MDA-MB-231 [8]): Active; Activity (MDA-MB-231 [9]): 41%; Activity (MDA-MB-231 [10]): Dose-dependent effect; IC50 [1]: 6.35 µM; inhibition [11]: 10%; inhibition [12]: 9%

**Q.** With `NCCNC(=O)c1cc2c([nH]c3ccccc32)c(C(=O)c2c[nH]c3ccccc23)n1` as the compound, how does the IC50 [1] read?
**A.** Its IC50 is 12.6 µM.

**Q.** With `COC(=O)c1cc2c([nH]c3ccccc32)c(C(=O)c2c[nH]c3ccccc23)n1` as the compound, how does the IC50 [1] read?
**A.** Its IC50 is 12.6 µM.

**Q.** For `NCCNC(=O)c1cc2c([nH]c3ccc(O)cc32)c(C(=O)c2c[nH]c3ccccc23)n1`, which IC50 [1] is on record?
**A.** The IC50 was 15.8 µM.

**Q.** Which IC50 (PC-3) does the source give for `O=C(O)c1cc2c([nH]c3ccc(O)cc32)c(C(=O)c2c[nH]c3ccccc23)n1` here?
**A.** The IC50 was 57.9 µM.

**Q.** What about the IC50 (MCF7) of the same compound?
**A.** Its IC50 is 79 µM.

**Q.** And the IC50 [1]?
**A.** The IC50 was 42 µM.

**Q.** Which IC50 [1] does the source give for `NCCCCNC(=O)c1cc2c([nH]c3ccc(O)cc32)c(C(=O)c2c[nH]c3ccccc23)n1` here?
**A.** The IC50 was 8.7 µM.

**Q.** Which IC50 [1] does the source give for `NCCCCNC(=O)c1cc2c([nH]c3ccccc32)c(C(=O)c2c[nH]c3ccccc23)n1` here?
**A.** The IC50 was 3.04 µM.

**Q.** For `O=C(O)c1cc2c([nH]c3ccccc32)c(C(=O)c2c[nH]c3ccccc23)n1`, which IC50 (PC-3) is on record?
**A.** Its IC50 is 16.9 µM.

**Q.** What about the Activity (MDA-MB-231 [4]) of the same compound?
**A.** Its Activity is 4.89%.

**Q.** What about the IC50 (MCF7) of the same compound?
**A.** Its IC50 is 23.4 µM.

**Q.** And the Activity (MDA-MB-231 [8])?
**A.** Its Activity is “Active”.

**Q.** What about the Activity (MDA-MB-231 [9]) of the same compound?
**A.** Its Activity is 17.68%.

**Q.** What about the Activity (MDA-MB-231 [10]) of the same compound?
**A.** Its Activity is “Dose-dependent effect”.

**Q.** And the IC50 [1]?
**A.** Its IC50 is 24.8 µM.

**Q.** With `COc1ccc2[nH]cc(C(=O)c3nccc4c3[nH]c3ccccc34)c2c1` as the compound, how does the IC50 (PC-3) read?
**A.** The IC50 was 49.9 µM.

**Q.** What about the IC50 (MCF7) of the same compound?
**A.** The IC50 was 6.94 µM.

**Q.** And the IC50 [1]?
**A.** The IC50 was 18.8 µM.

**Q.** What does the source list for `O=C(c1c[nH]c2ccc(Br)cc12)c1nccc2c1[nH]c1ccc(O)cc12`?
**A.** IC50 (PC-3): > 100 µM; IC50 (MCF7): > 100 µM; IC50 [1]: > 100 µM

**Q.** For `CN(C)CCCNC(=O)c1cc2c([nH]c3ccccc32)c(C(=O)c2c[nH]c3ccccc23)n1`, which IC50 [1] is on record?
**A.** The IC50 was 6.02 µM.

**Q.** Which IC50 (PC-3) does the source give for `COc1ccc2[nH]cc(C(=O)c3nccc4c3[nH]c3ccc(O)cc34)c2c1` here?
**A.** The IC50 was over 100 µM.

**Q.** What about the IC50 (MCF7) of the same compound?
**A.** The IC50 was over 100 µM.

**Q.** What about the IC50 [1] of the same compound?
**A.** The IC50 was 44.5 µM.

**Q.** Which results are given for `O=C(c1c[nH]c2ccccc12)c1nccc2c1[nH]c1ccccc12`?
**A.** IC50 (PC-3): 55.1 µM; IC50 (MCF7): > 100 µM; IC50 [1]: > 100 µM

**Q.** Which IC50 (PC-3) does the source give for `O=C(c1c[nH]c2ccc([N+](=O)[O-])cc12)c1nccc2c1[nH]c1ccccc12` here?
**A.** Its IC50 is 38.8 µM.

**Q.** And the IC50 (MCF7)?
**A.** The IC50 was over 100 µM.

**Q.** And the IC50 [1]?
**A.** The IC50 was over 100 µM.

**Q.** Which IC50 [1] does the source give for `COC(=O)c1cc2c([nH]c3ccc(O)cc32)c(C(=O)c2c[nH]c3ccccc23)n1` here?
**A.** Its IC50 is 3.16 µM.

**Q.** For `O=C(c1c[nH]c2ccc([N+](=O)[O-])cc12)c1nccc2c1[nH]c1ccc(O)cc12`, which IC50 (PC-3) is on record?
**A.** The IC50 was over 100 µM.

**Q.** And the IC50 (MCF7)?
**A.** The IC50 was over 100 µM.

**Q.** What about the IC50 [1] of the same compound?
**A.** The IC50 was over 100 µM.

**Q.** With `CN(C)CCCNC(=O)c1cc2c([nH]c3ccc(O)cc32)c(C(=O)c2c[nH]c3ccccc23)n1` as the compound, how does the IC50 [1] read?
**A.** The IC50 was 2.51 µM.
